Test results from ChEMBL document CHEMBL5038582, “Adamantyl Isothiocyanates as Mutant p53 Rescuing Agents and Their Structure-Activity Relationships” (J Med Chem, 2021).
Active and inactive are the calls of the source. No cut-off for these calls is given here.

Experiments:
MDA-MB-231 [1] = experiment: Antiproliferative activity against human MDA-MB-231 cells expressing p53 R280K mutant assessed as inhibition of cell growth incubated for 24 hrs by WST-1 assay; type: functional, cell-based; conditions: MDA-MB-231, 24 h
Outline: (§1)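 WST-1 proliferation assay. Compound diluted in DMSO and added to cells at 1% DMSO final. 4,000 cells/well in duplicate; DMSO-only wells as control, cell-free medium wells for background.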

MDA-MB-231 [2] = experiment: Antiproliferative activity against human MDA-MB-231 cells expressing p53 R280K mutant assessed as inhibition of cell growth incubated for 72 hrs by WST-1 assay; type: functional, cell-based; conditions: MDA-MB-231, 72 h; outline: as §1
MCF7 [3] = experiment: Antiproliferative activity against human MCF7 cells expressing WT p53 assessed as inhibition of cell growth at 10 to 50 uM incubated for 24 to 72 hrs by WST-1 assay; type: functional, cell-based; conditions: dose 10-50 µM, time 24-72 hrs
Outline: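 WST-1 proliferation assay. Compound diluted in DMSO so that 10 μl of stock in 1 ml of cells (40,000 cells/ml) gives the test concentration at 1% DMSO. Cells plated at 4,000/well in duplicate and incubated at 37 °C for 24 h or 72 h. Result given as % of the 1% DMSO control.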

MCF7 [4] = experiment: Induction of apoptosis in human MCF-7 cells expressing wild type p53 assessed increase in number of Annexin-V stained cells at 6 to 12 uM incubated for 24 hrs by AnnexinV-FITC and PI staining based flow cytometry; type: functional, cell-based; conditions: dose 6-12 µM
Outline: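 24 h treatment, DMSO control. Cells scraped, washed in PBS, then given fluorochrome-conjugated Annexin V for 15 min at RT in the dark, followed by PI (0.1 µg/ml) in binding buffer. Read by flow cytometry on LSRFortessa. Annexin V-positive cells expressed relative to the DMSO control.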

MDA-MB-231 [5] = experiment: Induction of apoptosis in human MDA-MB-231 cells expressing p53 R280K mutant assessed as decrease in level of uncleaved caspase 3 level at 6 to 12 uM measured after 24 hrs by western blotting analysis; type: functional, cell-based; conditions: dose 6-12 µM
Outline: (§2)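 Cells treated with DMSO or compound at 6 or 12 µM for 24 h, then lysed in Tris-Cl pH 8.0/NaCl/glycerol/NP-40/EDTA buffer with protease inhibitors. 100 µg lysate resolved on 4-12% SDS-PAGE and blotted to PVDF. Probed with anti-PARP or anti-caspase 3, then HRP secondary and ECL. GAPDH reprobe as control.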

MDA-MB-468 [6] = experiment: Induction of apoptosis in human MDA-MB-468 cells expressing p53 R273H mutant assessed as decrease in level of uncleaved caspase 3 level at 6 to 12 uM measured after 24 hrs by western blotting analysis; type: functional, cell-based; conditions: dose 6-12 µM; outline: as §2
MDA-MB-231 [7] = experiment: Induction of apoptosis in human MDA-MB-231 cells expressing p53 R280K mutant assessed as decrease in level of uncleaved PARP1 level at 6 to 12 uM measured after 24 hrs by western blotting analysis; type: functional, cell-based; conditions: dose 6-12 µM; outline: as §2
MDA-MB-468 [8] = experiment: Induction of apoptosis in human MDA-MB-468 cells expressing p53 R273H mutant assessed as decrease in level of uncleaved PARP1 level at 6 to 12 uM measured after 24 hrs by western blotting analysis; type: functional, cell-based; conditions: dose 6-12 µM; outline: as §2
MCF7 [9] = experiment: Induction of apoptosis in human MCF7 cells expressing wild type p53 assessed as increase in cleaved PARP1 level at 6 to 12 uM measured after 24 hrs by western blotting analysis; type: functional, cell-based; conditions: dose 6-12 µM; outline: as §2
MDA-MB-468 [10] = experiment: Downregulation of p53 R273H mutant expression in human MDA-MB-468 cells at 6 to 12 uM measured after 24 hrs by immunoblot analysis; type: functional, cell-based; conditions: dose 6-12 µM
Outline: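 24 h exposure to 6 or 12 μM, DMSO control. Lysis in Tris pH 8.0/NaCl/glycerol/NP-40/EDTA buffer with protease inhibitors. 20 µg (MDA-MB-231, MDA-MB-468) or 50 µg (MCF-7) of lysate run on 4-12% SDS-PAGE. Blot probed with p53 DO-1, GAPDH used for reprobe/loading. Triplicate experiments.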

[11] = system: Cellular tumor antigen p53 (Homo sapiens), P04637 [R280K]; experiment: Reactivation of transactivation function to p53 R280K mutant in human MDA-MB-231 cells assessed as increase in p21 mRNA expression at 6 uM incubated for 4 hrs by qRT-PCR analysis; type: cell-based; conditions: filed as activator
Outline: (§3)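 Cells treated with DMSO or 6 µM test compound for 4 h. RNA extracted, cDNA synthesised, transcript measured by TaqMan qRT-PCR and normalised to GAPDH. Averages from triplicates of repeated experiments, with standard deviation.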

[12] = system: Cellular tumor antigen p53 (Homo sapiens), P04637 [R273H]; experiment: Reactivation of transactivation function to p53 R273H mutant in human MDA-MB-468 cells assessed as increase in NOXA mRNA expression at 6 uM incubated for 4 hrs by qRT-PCR analysis; type: cell-based; conditions: filed as activator; outline: as §3
[13] = biological target: Cellular tumor antigen p53 (Homo sapiens) (UniProt P04637); experiment: Activation of p53 in human MCF7 cells assessed as increase in p21 mRNA expression at 6 uM incubated for 4 hrs by qRT-PCR analysis; type: cell-based; conditions: filed as activator; outline: as §3
[14] = biological target: Cellular tumor antigen p53 (Homo sapiens) (UniProt P04637); experiment: Activation of p53 in human MCF7 cells assessed as increase in NOXA mRNA expression at 6 uM incubated for 4 hrs by qRT-PCR analysis; type: cell-based; conditions: filed as activator; outline: as §3
[15] = biological target: Cellular tumor antigen p53 (Homo sapiens) (UniProt P04637); experiment: Activation of p53 in human MCF7 cells assessed as increase in MDM2 mRNA expression at 6 uM incubated for 4 hrs by qRT-PCR analysis; type: cell-based; conditions: filed as activator; outline: as §3
[16] = system: Cellular tumor antigen p53 (Homo sapiens), P04637 [R273H]; experiment: Reactivation of transactivation function to p53 R273H mutant in human MDA-MB-468 cells assessed as increase in MDM2 mRNA expression at 6 uM incubated for 4 hrs by qRT-PCR analysis; type: cell-based; conditions: filed as activator; outline: as §3
MDA-MB-231 [17] = experiment: Effect on p53 R280K mutant mRNA expression in human MDA-MB-231 cells at 6 uM measured after 4 hrs by qRT-PCR analysis; type: functional, cell-based; outline: as §3
MCF-10A = experiment: Cytotoxicity against human MCF10A cells expressing wild type p53 assessed as inhibition of cell growth at 10 to 50 uM incubated for 24 to 72 hrs by WST-1 assay; type: functional, cell-based; conditions: dose 10-50 µM, time 24-72 hrs
MDA-MB-468 [18] = experiment: Antiproliferative activity against human MDA-MB-468 cells expressing p53 R273H mutant assessed as inhibition of cell growth incubated for 24 to 72 hrs by WST-1 assay; type: functional, cell-based; outline: as §1
MCF7 [19] = experiment: Inhibition of colony formation in human MCF7 cells expressing wild type p53 assessed as decrease in number of colonies at 1.5 to 24 uM incubated for 24 hrs followed by incubation in fresh medium for 10 days by methylene blue staining based analysis; type: functional, cell-based; conditions: dose 1.5-24 µM
Outline: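 500 cells/well seeded 24 h before treatment. Cells exposed to compound or DMSO control for 24 h at 37 °C, then grown 10 days at 37 °C in RPMI with 10% FBS. Colonies fixed in methanol, stained with methylene blue and counted. Survival expressed as percent of DMSO control.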

MCF7 [20] = experiment: Upregulation of p53 expression in human MCF7 cells at 6 to 12 uM measured after 24 hrs by immunoblot analysis; type: functional, cell-based; conditions: dose 6-12 µM
Outline: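 Cells treated with DMSO or compound at 6 or 12 µM for 24 h and lysed. 50 µg MCF-7 lysate resolved by SDS-PAGE and probed with p53 DO-1 antibody. Reprobed with anti-GAPDH as loading control. Run in triplicate.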

| Compound | IC50 (MDA-MB-231 [1]) | IC50 (MDA-MB-231 [2]) | Activity (MCF7 [3]) | Activity (MCF7 [4]) | Activity (MDA-MB-231 [5]) | Activity (MDA-MB-468 [6]) | Activity (MDA-MB-231 [7]) | Activity (MDA-MB-468 [8]) | Activity (MCF7 [9]) | inhibition (MDA-MB-468 [10]) | Activity [11] | Activity [12] | Activity [13] | Activity [14] | Activity [15] | Activity [16] | Activity (MDA-MB-231 [17]) | Activity (MCF-10A) | IC50 (MDA-MB-468 [18]) | inhibition (MCF7 [19]) | other results |
| --- | --- | --- | --- | --- | --- | --- | --- | --- | --- | --- | --- | --- | --- | --- | --- | --- | --- | --- | --- | --- | --- |
| S=C=NCCCC12CC3CC(CC(C3)C1)C2 | 12 µM | 12 µM | Active | inactive | Active | Active | Active | Active | inactive | Active | Active | Active | Active | Active | Active | Active | inactive | inactive | 12 µM | Active | Activity (MCF7 [20]): inactive |
| [Se]=C=NCCC12CC3CC(CC(C3)C1)C2 | 6 µM | 6 µM | Active | inactive | Active | Active | Active | Active | inactive | Active | Active | Active | Active | Active | Active | Active | inactive | inactive | 6 µM | Active | Activity (MCF7 [20]): Active |
